Here are results for nine compounds from ChEMBL document CHEMBL4814016, “Balancing potency and basicity by incorporating fluoropyridine moieties: Discovery of a 1-amino-3,4-dihydro-2,6-naphthyridine BACE1 inhibitor that affords robust and sustained central Aβ reduction” (Eur J Med Chem, 2021).

Data set [1] in a line: Dissociation constant, pKa of compound by capillary electrophoresis. It counts as physicochemical. Put shortly: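 pKa measured by capillary electrophoresis.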
For data set [2], the target named is T1, Beta-secretase 1 (Homo sapiens, UniProt P56817). The data set can be described thus: Inhibition of BACE1 in human SH-SY5Y cells expressing APP assessed as reduction in Abeta40 by HTRF assay. Type of data set: cell-based. Put shortly: (§1)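 The figures are means of at least two determinations. BACE1 activity was measured with a biochemical HTRF assay on an APP-derived peptide substrate. In the cellular assay, secreted Aβ40 from SH-SY5Y neuroblastoma cells transfected with human APP was measured by HTRF, and the IC50 derived from it.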
T1 sequence (P56817 whole entry): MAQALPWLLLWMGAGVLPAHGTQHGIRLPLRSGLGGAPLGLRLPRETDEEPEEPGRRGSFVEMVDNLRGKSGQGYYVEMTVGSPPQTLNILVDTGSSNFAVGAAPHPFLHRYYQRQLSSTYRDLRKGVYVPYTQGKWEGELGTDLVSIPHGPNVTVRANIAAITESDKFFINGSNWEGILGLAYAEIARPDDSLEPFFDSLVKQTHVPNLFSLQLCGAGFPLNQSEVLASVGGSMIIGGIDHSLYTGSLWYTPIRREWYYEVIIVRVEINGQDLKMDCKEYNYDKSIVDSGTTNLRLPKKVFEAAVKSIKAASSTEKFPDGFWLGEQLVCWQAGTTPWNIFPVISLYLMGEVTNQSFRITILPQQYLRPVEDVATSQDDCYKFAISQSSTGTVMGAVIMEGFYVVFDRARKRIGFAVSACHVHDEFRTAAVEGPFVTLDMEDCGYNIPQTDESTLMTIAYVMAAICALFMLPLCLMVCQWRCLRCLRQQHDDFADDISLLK

A further data set addresses hERG (KCNH2) (Homo sapiens, UniProt Q12809). As to the kind of experiment: Inhibition of human ERG at 5 uM by automated patch clamp assay relative to control. An outline of the steps: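 hERG inhibition measured at 5 µM with an automated patch clamp assay.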
Data set [3] concerns the target T1, Beta-secretase 1. As to the kind of experiment: Inhibition of BACE1 (unknown origin) by HTRF assay. An outline of the steps:
as §1
Background: In TR-FRET formats the signal depends on donor and acceptor labels being close together.

The target in a further data set is P-gp (MDR1, ABCB1) (Homo sapiens, UniProt P08183). The data set can be described thus: Substrate activity at P-gp (unknown origin) transfected in LLC-PK1 cells expressing human MDR1 gene assessed as efflux ratio. It counts as ADME, cell-based.
P-gp (MDR1, ABCB1), sequence (P08183 whole entry): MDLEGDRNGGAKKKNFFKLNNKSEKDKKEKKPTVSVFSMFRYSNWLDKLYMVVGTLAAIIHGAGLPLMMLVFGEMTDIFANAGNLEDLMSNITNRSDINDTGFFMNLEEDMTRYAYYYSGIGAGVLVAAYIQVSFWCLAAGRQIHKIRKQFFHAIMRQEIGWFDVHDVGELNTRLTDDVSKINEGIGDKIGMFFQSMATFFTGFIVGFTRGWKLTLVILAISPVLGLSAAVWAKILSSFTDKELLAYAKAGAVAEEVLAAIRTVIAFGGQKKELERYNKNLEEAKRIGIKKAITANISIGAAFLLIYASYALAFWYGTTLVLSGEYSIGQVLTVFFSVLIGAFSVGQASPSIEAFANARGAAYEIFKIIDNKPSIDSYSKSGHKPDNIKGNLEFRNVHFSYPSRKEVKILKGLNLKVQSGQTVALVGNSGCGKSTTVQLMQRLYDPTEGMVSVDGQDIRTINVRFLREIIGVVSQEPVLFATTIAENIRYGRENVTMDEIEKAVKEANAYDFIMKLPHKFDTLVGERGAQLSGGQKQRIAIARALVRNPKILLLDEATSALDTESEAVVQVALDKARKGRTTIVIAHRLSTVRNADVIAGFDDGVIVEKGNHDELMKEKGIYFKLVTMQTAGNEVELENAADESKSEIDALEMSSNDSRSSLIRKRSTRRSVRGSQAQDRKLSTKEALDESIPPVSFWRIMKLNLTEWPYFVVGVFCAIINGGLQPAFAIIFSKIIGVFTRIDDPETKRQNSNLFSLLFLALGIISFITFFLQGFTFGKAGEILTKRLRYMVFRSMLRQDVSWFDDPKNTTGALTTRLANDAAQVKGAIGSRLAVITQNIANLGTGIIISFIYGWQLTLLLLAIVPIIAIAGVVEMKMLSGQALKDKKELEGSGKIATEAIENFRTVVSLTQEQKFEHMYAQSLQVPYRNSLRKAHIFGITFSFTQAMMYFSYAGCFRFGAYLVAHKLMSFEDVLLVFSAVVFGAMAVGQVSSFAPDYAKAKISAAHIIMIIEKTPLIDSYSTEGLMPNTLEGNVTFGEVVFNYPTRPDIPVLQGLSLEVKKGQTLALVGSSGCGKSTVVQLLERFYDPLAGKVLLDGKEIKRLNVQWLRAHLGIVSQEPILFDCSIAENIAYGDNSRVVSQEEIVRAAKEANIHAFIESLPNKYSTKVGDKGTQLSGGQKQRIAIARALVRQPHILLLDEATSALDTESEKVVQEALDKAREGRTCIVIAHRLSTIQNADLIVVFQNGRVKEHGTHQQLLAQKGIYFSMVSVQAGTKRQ
Data set [4] in a line: Plasma concentration in Beagle dog at 1 mg/kg, po measured after 10 hrs. Type of data set: ADME, organism-based, Canis lupus familiaris. An outline of the steps: (§2)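 Beagle dogs, n = 3, were given 1 mg/kg orally as a suspension in 0.5% methylcellulose. Plasma and CSF drug concentrations were measured at 3, 7, 10 and 24 h. The CSF ratio is CSF concentration over unbound plasma concentration.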

The nature of data set [5]: Cmax in Beagle dog at 1 mg/kg, po. The note with it: in vivo.
Data set [6] is described as follows: Tmax in rat at 1 mg/kg, po. The note with it: in vivo. Type of data set: ADME, organism-based. An outline of the steps:
(§3)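 Rats dosed orally at 1 mg/kg, n = 2. Plasma AUC, Cmax and Tmax were taken from the profile. Bioavailability was calculated against an iv dose of 0.5 mg/kg, n = 2.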

Data set [7] in a line: Plasma concentration in Beagle dog at 1 mg/kg, po measured after 24 hrs. Type of data set: ADME, organism-based, Canis lupus familiaris. An outline of the steps:
as §2

Data set [8] in a line: Tmax in Beagle dog at 1 mg/kg, po. The note with it: in vivo.
Data set [9] can be described thus: Drug concentration in Beagle dog cerebrospinal fluid at 1 mg/kg, po measured after 24 hrs. It counts as ADME, organism-based, Canis lupus familiaris. The note with it: read-out: Ct. An outline of the steps: as §2
Data set [10] can be described thus: Plasma concentration in Beagle dog at 1 mg/kg, po measured after 7 hrs. It counts as ADME, organism-based, Canis lupus familiaris. An outline of the steps: as §2
Data set [11] can be described thus: AUC in rat at 1 mg/kg, po. It counts as ADME, organism-based. Further details: dose 1 mg/kg. The note with it: in vivo. An outline of the steps: as §3
Data set [12] is described as follows: Ratio of drug level in brain to plasma in rat at 0.5 mg/kg, iv. It counts as ADME, organism-based. Put shortly:
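Rats given 0.5 mg/kg iv, n = 2. Result is the total brain-to-plasma concentration ratio (Kp).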

A short description of data set [13]: Metabolic stability in rat liver microsomes assessed as parent compound remaining measured after 30 mins. It counts as ADME, Microsome. The note with it: read-out: Stabilty. Put shortly: (§4)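 Parent compound remaining (%) measured after 30 min incubation in rat or dog liver microsomes.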
The nature of data set [14]: Plasma concentration in Beagle dog at 1 mg/kg, po measured after 3 hrs. It counts as ADME, organism-based, Canis lupus familiaris. An outline of the steps:
as §2

Data set [15] is described as follows: Cmax in rat at 1 mg/kg, po. The note with it: in vivo. Further details: route oral, dose 1 mg/kg. It counts as ADME, organism-based. An outline of the steps:
as §3

A short description of data set [16]: Fraction unbound in Beagle dog serum. It counts as ADME, cell-free, Canis lupus familiaris. Put shortly: (§5)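 Fraction unbound measured in rat and dog serum.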
The nature of data set [17]: Fraction unbound in rat serum. It counts as ADME, cell-free. An outline of the steps:
as §5

Data set [18] can be described thus: Ratio of drug level in Beagle dog cerebrospinal fluid after 10 hrs to IC50 for inhibition of BACE1 in human SH-SY5Y cells expressing APP assessed as reduction in Abeta40 by HTRF assay. It counts as cell-based. Put shortly:
(§6)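 CSF drug concentration in dogs dosed orally at 1 mg/kg (0.5% methylcellulose suspension) at 10 and 24 h, divided by the cellular Aβ40 HTRF IC50 from SH-SY5Y cells expressing human APP.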

Data set [19] can be described thus: Ratio of drug level in Cerebrospinal fluid to plasma in Beagle dog at 1 mg/kg, po measured after 10 hrs. It counts as ADME, organism-based, Canis lupus familiaris, CSF/Plasma. An outline of the steps:
as §2

A short description of data set [20]: Metabolic stability in Beagle dog liver microsomes assessed as parent compound remaining measured after 30 mins. Type of data set: ADME, Canis lupus familiaris, Microsome. The note with it: read-out: Stabilty. Put shortly:
as §4
(Microsomes from liver hold many membrane-bound enzymes, among them those of drug oxidation.)

Data set [21] is described as follows: Ratio of drug level in Beagle dog cerebrospinal fluid after 24 hrs to IC50 for inhibition of BACE1 in human SH-SY5Y cells expressing APP assessed as reduction in Abeta40 by HTRF assay. Type of data set: cell-based. An outline of the steps: as §6
Data set [22] in a line: In vivo inhibition of amyloid beta in Beagle dog cerebrospinal fluid at 1 mg/kg, po measured after 10 hrs by ELISA. Type of data set: functional. The conditions noted are these: Canis lupus familiaris. An outline of the steps: (§7)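 Beagle dogs, n = 3, received 1 mg/kg orally as a 0.5% methylcellulose suspension. Total Aβ in CSF was measured by ELISA at 10 and 24 h and expressed as % reduction.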
On the technique in general: ELISA stands for enzyme-linked immunosorbent assay.

A short description of data set [23]: Drug concentration in Beagle dog cerebrospinal fluid at 1 mg/kg, po measured after 10 hrs. It counts as ADME, organism-based, Canis lupus familiaris. The conditions noted are these: read-out: Ct. An outline of the steps: as §2
Data set [24] can be described thus: Volume of distribution at steady state in rat at 0.5 mg/kg, iv. Type of data set: ADME, organism-based. The note with it: in vivo, read-out: Vdss. An outline of the steps:
(§8)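 Single iv dose of 0.5 mg/kg in rats, n = 2. Total clearance and steady-state volume of distribution were taken from the plasma profile.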

Data set [25] is described as follows: In vivo inhibition of amyloid beta in Beagle dog cerebrospinal fluid at 1 mg/kg, po measured after 24 hrs by ELISA. The note with it: Canis lupus familiaris. Type of data set: functional. Put shortly: as §7
A short description of data set [26]: Ratio of drug level in Cerebrospinal fluid to plasma in Beagle dog at 1 mg/kg, po measured after 24 hrs. It counts as ADME, organism-based, Canis lupus familiaris, CSF/Plasma. An outline of the steps: as §2
The nature of data set [27]: Clearance in rat at 0.5 mg/kg, iv. It counts as ADME, organism-based. The note with it: in vivo. An outline of the steps:
as §8

Data set [28] in a line: AUC in Beagle dog at 1 mg/kg, po. The conditions noted are these: in vivo.
Data set [29] can be described thus: Oral bioavailability in rat at 1 mg/kg. It counts as ADME, organism-based. The note with it: in vivo. An outline of the steps:
as §3

Data set [30] has as its target T1, Beta-secretase 1. The data set can be described thus: Inhibition of BACE1 (unknown origin).

hERG (KCNH2), sequence (Q12809 whole entry): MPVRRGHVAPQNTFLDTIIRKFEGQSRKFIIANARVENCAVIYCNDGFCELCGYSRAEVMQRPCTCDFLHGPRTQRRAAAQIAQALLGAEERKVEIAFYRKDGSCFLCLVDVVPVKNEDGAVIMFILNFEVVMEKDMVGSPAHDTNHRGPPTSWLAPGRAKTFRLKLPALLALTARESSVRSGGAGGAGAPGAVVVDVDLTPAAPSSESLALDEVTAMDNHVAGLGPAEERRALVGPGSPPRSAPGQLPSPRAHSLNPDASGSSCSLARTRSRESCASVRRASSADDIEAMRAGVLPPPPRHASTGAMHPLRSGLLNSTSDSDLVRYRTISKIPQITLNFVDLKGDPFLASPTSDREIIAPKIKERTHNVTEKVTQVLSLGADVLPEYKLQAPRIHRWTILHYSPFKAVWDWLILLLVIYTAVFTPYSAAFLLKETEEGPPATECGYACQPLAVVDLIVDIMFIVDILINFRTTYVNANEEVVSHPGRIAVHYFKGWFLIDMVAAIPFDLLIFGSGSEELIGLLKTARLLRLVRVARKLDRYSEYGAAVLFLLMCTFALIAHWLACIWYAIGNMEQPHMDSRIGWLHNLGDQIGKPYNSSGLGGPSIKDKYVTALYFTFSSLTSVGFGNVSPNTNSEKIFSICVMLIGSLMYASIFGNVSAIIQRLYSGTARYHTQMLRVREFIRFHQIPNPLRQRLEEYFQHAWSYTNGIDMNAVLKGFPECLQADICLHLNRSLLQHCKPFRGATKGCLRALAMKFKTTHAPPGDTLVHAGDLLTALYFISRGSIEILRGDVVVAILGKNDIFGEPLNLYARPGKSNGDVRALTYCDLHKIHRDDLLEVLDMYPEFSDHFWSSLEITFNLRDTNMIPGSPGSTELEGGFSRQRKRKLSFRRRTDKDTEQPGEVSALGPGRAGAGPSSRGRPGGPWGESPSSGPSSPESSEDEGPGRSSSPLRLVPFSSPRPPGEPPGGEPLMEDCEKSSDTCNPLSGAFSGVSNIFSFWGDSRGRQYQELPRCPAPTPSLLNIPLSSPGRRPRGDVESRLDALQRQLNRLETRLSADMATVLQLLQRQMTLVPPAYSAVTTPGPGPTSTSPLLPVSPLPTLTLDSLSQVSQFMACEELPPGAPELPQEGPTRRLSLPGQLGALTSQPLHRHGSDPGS

A word on the pKa: it is the pH at which an ionisable group is half protonated. Lower therefore signals a stronger acid or weaker base. Broadly, the IC50 is the concentration that gives 50% inhibition. The compound `CC1(c2cc(NC(=O)c3ccc(C#N)cn3)ccc2F)Cc2ncccc2C(N)=N1` (configuration not stated) gave a pKa in data set [1] of 9.4. Moreover, the IC50 on Beta-secretase 1 [2] was 4.1 nM.

What is called inhibition is the percentage by which the read-out fell short of the control. As to `CC1(c2cc(NC(=O)c3ccc(C#N)cn3)ccc2F)Cc2cncc(F)c2C(N)=N1` (configuration not stated), the pKa in data set [1] worked out at 7.3. The same compound yielded an inhibition at 5 µM on hERG (KCNH2) of 92%. For the same compound, the IC50 at Beta-secretase 1 [2] worked out at 11 nM; at Beta-secretase 1 [3], 118 nM.

As a reminder, the efflux ratio is the permeability from basolateral to apical divided by that in the opposite direction, in the common usage. Consider `CC1(c2cc(NC(=O)c3ccc(C#N)cn3)ccc2F)Cc2cnccc2C(N)=N1` (configuration not stated), for which, in [1], the pKa was found to be 9. Also, on hERG (KCNH2), testing at 5 µM gave an inhibition of 85%. The efflux ratio at P-gp (MDR1, ABCB1) came out at 37. For the same compound, the IC50 is 1.5 nM at Beta-secretase 1 [2] and 21 nM at Beta-secretase 1 [3].

For `CC1(c2cc(NC(=O)c3ccc(C#N)cn3)ccc2F)Cc2c(F)cncc2C(N)=N1` (configuration not stated), the pKa in data set [1] amounted to 7.6. On hERG (KCNH2), the inhibition at 5 µM was determined as 72%. Also, at P-gp (MDR1, ABCB1), the efflux ratio came out at 13. For the same compound, the IC50 on Beta-secretase 1 [2] is 0.25 nM; against Beta-secretase 1 [3], 12 nM.

Turning to `CC1(c2cc(NC(=O)c3ccc(C#N)cn3)ccc2F)Cc2c(ccnc2F)C(N)=N1` (configuration not stated), the values for the IC50 at Beta-secretase 1 [2] and against Beta-secretase 1 [3] were 0.36 nM and 14 nM, respectively.

One may read the Cmax as the highest concentration seen after dosing. As a reminder, the Tmax is the time at which the peak concentration occurs. The AUC is concentration integrated over time. A high value points to high exposure. As usually defined, the Kp is tissue or fluid exposure divided by exposure in the circulation. The fraction unbound is the share of the substance not bound to proteins or other matrix. The low end stands for little free substance, the high end for much free substance. As usually defined, the inhibition in vivo is the change of the read-out against control, counted positive when it falls. High values mean a strong effect, low ones a weak effect. A word on the clearance: it is a measure of how efficiently the substance is removed, as volume per time. Lower therefore signals a low capacity for elimination. As a reminder, the bioavailability is the share of a dose that reaches the circulation, judged against a reference dose that is usually intravenous. Low values mean little systemic uptake, high ones much systemic uptake. Turning to `C[C@@]1(c2cc(NC(=O)c3ccc(C#N)cn3)ccc2F)Cc2c(ccnc2F)C(N)=N1`, the concentration at 10 h in [4] was determined as 64 ng/mL; in data set [23], 0.56 ng/mL. Further, the Cmax in data set [5] turned out to be 78 ng/mL; in data set [15] it was 9 ng/mL. In addition, the Tmax in [6] is 4 h; in data set [8] it was 4.3 h. Moreover, the concentration at 24 h in data set [7] amounted to 47 ng/mL; in data set [9], 0.52 ng/mL. In addition, in [10], the concentration at 7 h worked out at 65 ng/mL. Besides, the AUC was 122 ng·h/mL in data set [11] and 3890 ng·h/mL in [28]. The Kp in [12] was 0.28. The results for the remaining at 0.5 h in data set [13] and in data set [20] were 22% and 93%, respectively. This compound also yielded a concentration at 3 h in [14] of 72 ng/mL. For the same compound, the fraction unbound turned out to be 0.14 in data set [16] and 0.15 in data set [17]. Also, the Ratio in data set [18] was found to be 3.3; in [21], 3. Besides, the Kp at 10 h in data set [19] is 0.07. The pKa in [1] is 8.2. Besides, the inhibition in vivo at 1 mg/kg worked out at 49% in data set [22] and 47% in [25]. In addition, the inhibition at 5 µM against hERG (KCNH2) worked out at 88%. Besides, the Vd in [24] is 14 L/kg. The efflux ratio at P-gp (MDR1, ABCB1) came to 13. Besides, in data set [26], the Kp at 24 h is 0.083. For the same compound, the IC50 on Beta-secretase 1 [2] worked out at 0.41 nM; on Beta-secretase 1 [3], 9.1 nM. The compound further came in with a clearance in data set [27] of 45 mL/min/kg. The same compound showed a bioavailability in data set [29] of 33%.

On to `CC1(c2cc(NC(=O)c3ccc(C#N)cn3)ccc2F)Cc2ccncc2C(N)=N1` (configuration not stated), for which, in data set [1], the pKa came out at 9.5. The same compound displayed an inhibition at 5 µM against hERG (KCNH2) of 83%. In addition, the values for the IC50 at Beta-secretase 1 [2] and at Beta-secretase 1 [3] were 1.3 nM and 8.1 nM, respectively.

Consider `CC1(c2cc(NC(=O)c3ccc(C#N)cn3)ccc2F)N=C(N)c2ccccc2O1` (configuration not stated), for which the IC50 at Beta-secretase 1 [30] came out at 82 nM.

For `CC1(c2cc(NC(=O)c3ccc(C#N)cn3)ccc2F)Cc2cccnc2C(N)=N1` (configuration not stated), the pKa in [1] was 9.8. The IC50 on Beta-secretase 1 [2] came to 26 nM; on Beta-secretase 1 [3] it was 394 nM.
